We go through six molecules from ChEMBL document CHEMBL2046281, “Pre-steady state kinetic analysis of cyclobutyl derivatives of 2'-deoxyadenosine 5'-triphosphate as inhibitors of HIV-1 reverse transcriptase” (Bioorg Med Chem Lett, 2012).

Assay [1] has as its target Human immunodeficiency virus type 1 reverse transcriptase (Human immunodeficiency virus 1) (UniProt Q72547). Briefly: Binding affinity to wild type HIV1 reverse transcriptase assessed as compound incorporation in presence of 50 nM primer template and 10 mM MgCl2 by pre-steady state kinetics study. Put shortly:
(§1)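 Pre-steady-state single-nucleotide incorporation by HIV-1 RT (wild type or K65R), 250 nM active-site enzyme, elongating a radiolabeled DNA/DNA primer-template (50 nM) that carries the primer binding site and its complementary sequence. Reactions contained 10 mM MgCl2 and varied nucleotide concentrations. kpol and Kd were derived, and incorporation efficiency was reported in s-1 µM-1.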

Assay [2] has as its target Human immunodeficiency virus type 1 reverse transcriptase (Human immunodeficiency virus 1, UniProt Q72547). Briefly: Binding affinity to wild type HIV1 reverse transcriptase by pre-steady state kinetics study. Put shortly: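 Pre-steady-state single-nucleotide incorporation by wild-type HIV-1 RT (250 nM active sites) into a radiolabeled DNA/DNA primer-template (50 nM) carrying the primer binding site and its complementary sequence. Reactions contained 10 mM MgCl2 and varied nucleotide concentrations. kpol and Kd were taken from the primer elongation data.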

In assay [3] the test system is Human immunodeficiency virus type 1 reverse transcriptase (Human immunodeficiency virus 1), Q72547 [K65R]. Briefly: Inhibition of HIV1 reverse transcriptase K65R mutant assessed as compound incorporation efficiency in presence of 50 nM primer template and 10 mM MgCl2 by pre-steady state kinetics study. Put shortly:
as §1

The target of assay [4] is Human immunodeficiency virus type 1 reverse transcriptase (Human immunodeficiency virus 1, UniProt Q72547, K65R). Briefly: Binding affinity to HIV1 reverse transcriptase K65R mutant by pre-steady state kinetics study. Put shortly:
as §1

The subject of assay [5] is Human immunodeficiency virus type 1 reverse transcriptase (Human immunodeficiency virus 1), Q72547 [K65R]. Briefly: Binding affinity to HIV1 reverse transcriptase K65R mutant assessed as compound incorporation in presence of 50 nM primer template and 10 mM MgCl2 by pre-steady state kinetics study. Put shortly:
as §1

Assay [6] has as its target Human immunodeficiency virus type 1 reverse transcriptase (Human immunodeficiency virus 1) (UniProt Q72547). Briefly: Inhibition of wild type HIV1 reverse transcriptase assessed as compound incorporation efficiency in presence of 50 nM primer template and 10 mM MgCl2 by pre-steady state kinetics study. A digest of the protocol:
as §1

For assay [7] the target is unchanged. In words: Discrimination index, ratio of incorporation efficiency of dATP to incorporation efficiency of compound for wild type HIV1 reverse transcriptase.
Assay [8] relates to Human immunodeficiency virus type 1 reverse transcriptase (Human immunodeficiency virus 1), Q72547 [K65R]. In words: Discrimination index, ratio of incorporation efficiency of dATP to incorporation efficiency of compound for wild type HIV1 reverse transcriptase K65R mutant.

What is called Kd is the constant that tells how readily two partners part at equilibrium. The low end stands for higher affinity, the high end for lower affinity. Turning to `C[C@H](Cn1cnc2c(N)ncnc21)OCP(=O)(O)OP(=O)(O)OP(=O)(O)O`, the values for the K in assay [1] and in assay [5] were 0.79 s⁻¹ and 0.15 s⁻¹, respectively. Besides, the Kd was found to be 16.5 µM in assay [2] and 29.1 µM in assay [4]. For the same molecule, the Activity came to 0.005 s⁻¹ µM⁻¹ in assay [3] and 0.048 s⁻¹ µM⁻¹ in assay [6]. Moreover, the Ratio in assay [7] amounted to 56; in assay [8], 122.
For the molecule `Nc1ncnc2c1ncn2[C@@H]1C[C@H](COP(=O)(O)OP(=O)(O)OP(=O)(O)O)[C@H]1F`, the K in assay [1] came to 0.13 s⁻¹. In assay [2], this molecule registered a Kd of 25.5 µM. Further, the Activity in assay [6] stood at 0.0052 s⁻¹ µM⁻¹. Also, the Ratio in assay [7] turned out to be 519.
Regarding `Nc1ncnc2c1ncn2[C@H]1C[C@@H](COP(=O)(O)OP(=O)(O)OP(=O)(O)O)C1`, the K in assay [1] is 0.23 s⁻¹. In assay [2], this molecule gave a Kd of 20.4 µM. In addition, the Activity in assay [6] is 0.011 s⁻¹ µM⁻¹. Further, in assay [7], the Ratio worked out at 245.
For `NC1=Nc2ncnc3c2c(cn3[C@H]2C[C@@H](COP(=O)(O)OP(=O)(O)OP(=O)(O)O)C2)C=C1` the same measures were 0.16 s⁻¹, 22.4 µM, 0.007 s⁻¹ µM⁻¹ and 386.
Consider `Nc1ncnc2c1ncn2[C@H]1C[C@@H](OCP(=O)(O)OP(=O)(O)OP(=O)(O)O)C1`, for which the K in assay [1] was determined as 1.3 s⁻¹; in assay [5], 0.07 s⁻¹. Moreover, the Kd came out at 6.5 µM in assay [2] and 4.7 µM in assay [4]. Moreover, the Activity in assay [3] amounted to 0.015 s⁻¹ µM⁻¹; in assay [6], 0.21 s⁻¹ µM⁻¹. For the same molecule, the Ratio in assay [7] turned out to be 13; in assay [8], 41.
Consider `Nc1ncnc2c1ncn2[C@H]1C[C@H](O)[C@@H](COP(=O)(O)OP(=O)(O)OP(=O)(O)O)O1`, for which the K in assay [1] came to 12.3 s⁻¹; in assay [5] it was 4 s⁻¹. Besides, the Kd in assay [2] stood at 4.6 µM; in assay [4] it was 6.6 µM. The Activity in assay [3] was 0.61 s⁻¹ µM⁻¹; in assay [6], 2.7 s⁻¹ µM⁻¹.
